pIC50: −log10 of the molar value. The source made the active and inactive calls. The rule behind the calls is not given here.
Legend:
[1] = Binding affinity to heme in HEPES buffer at pH 7.4 upto 60 uM after 30 mins by Jobs plot
[2] = Toxicity against human erythrocytes assessed as heme-induced hemolysis up to 30 uM in absence of heme; assay type: cell-based; settings: erythrocyte
Method in brief: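 Fresh heparinized human donor erythrocytes, washed six times in PBS, pH 7.4, used as a 0.5% suspension. Drugs up to 30 µM without heme were tested. Hemolysis was followed by turbidity at 630 nm, with a cells-only well taken as 0% hemolysis.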

Plasmodium falciparum = test: Antimalarial activity against chloroquine-sensitive Plasmodium falciparum D6 infected in human erythrocytes after 48 hrs; assay type: functional, organism-based; settings: D6, 48 h
Method in brief: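 Human erythrocytes infected with chloroquine-sensitive P. falciparum clone D6, mainly rings, at 4% parasitemia and 5% hematocrit. Cultured in RPMI 1640 with 10% human AB serum, with serial drug dilutions in triplicate. Incubated 48 h at 37°C in a candle jar. Parasitized cells per 10,000 counted on Giemsa-stained thin smears. Inhibition vs drug-free control was plotted, and IC50 (µM) read graphically.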

[3] = Toxicity against human erythrocytes assessed as potentiation of heme-induced hemolysis at 10 uM in presence of heme; assay type: cell-based; settings: erythrocyte
Method in brief: (§1)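 Washed fresh human erythrocytes (0.5% in PBS, pH 7.4) were used. Heme, either 0–20 µM with 10 µM drug or 10 µM with various drug concentrations, was preincubated 10 min in PBS, then cells were added. Plates were shaken 2 h at 37°C and read at 630 nm. Percent hemolysis was calculated relative to a cells-only control. Error bars are SD.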

[4] = Inhibition of beta-hematin formation after 16 hrs
[5] = Binding affinity to heme in phosphate buffer at pH 7.4 by Hills plot
[6] = Binding affinity to heme in HEPES buffer at pH 7.4 upto 20 uM after 30 mins by Jobs plot
Method in brief: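 Continuous-variation (Job's) method: drug and heme mixed in 40% DMSO buffered with 20 mM HEPES, pH 7.4, at a constant combined final concentration of 10 µM. Mixtures were held 30 min at room temperature (25°C). Differential absorbance at 400 nm was taken as the mixture absorbance minus the summed heme and drug absorbances. Three independent experiments, mean ± SEM.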

[7] = Binding affinity to heme in HEPES buffer at pH 7.4 after 30 mins by Jobs plot
Method in brief: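 Continuous-variation (Job's) plot: drug–heme mixtures in 40% DMSO buffered with 20 mM HEPES, pH 7.4, total heme plus drug held at 10 µM. Incubated 30 min at room temperature (25°C). Differential absorbance at 400 nm was taken as mixture minus summed heme and drug absorbance. Mean ± SEM of three independent experiments.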

[8] = Toxicity against human erythrocytes assessed as potentiation of heme-induced hemolysis in presence of variable concentration of heme; assay type: cell-based; settings: erythrocyte; method in brief: as §1

| Activity [1] | pIC50 (Plasmodium falciparum) | pIC50 [4] | Ka [5] [×10⁵ /M] | Activity [6] | Activity [7] | Activity [5] | Compound | Activity [2] | Activity [3] | Activity [8] |
| --- | --- | --- | --- | --- | --- | --- | --- | --- | --- | --- |
| Active | 7.00 | 5.54 | 0.61 | – | – | – | COc1cc(NC(C)CCCN)c2nc(C(C)(C)C)ccc2c1 (centres undefined) | Not Active | Dose-dependent effect | – |
| – | – | – | – | Active | – | – | CCN(CC)CCCC(C)Nc1ccnc2cc(Cl)ccc12 (centres undefined) [CHLOROQUINE] | Not Active | Dose-dependent effect | – |
| – | – | – | – | – | inactive | inactive | COc1cc(NC(C)CCCN)c2ncccc2c1 (centres undefined) [PRIMAQUINE] | Not Active | Not Active | Not Active |
